Data set [1] relates to H9. In words: Cytotoxicity against human H9 cells. Format: cell-based. The method, boiled down: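 Uninfected H9 T cells (log phase, RPMI 1640 + 10% FCS) were seeded at 4 × 10^5 cells/mL with compound diluted in medium and kept 4 days at 37 °C, 5% CO2. Cell density was counted by Coulter counter and IC50 was derived.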
Data set [2] is described as follows: Therapeutic index, ratio of IC50 for human H9 cells to EC50 for HIV1 3B. The data set is classed as cell-based. To be noted: H9 cells infected with HIV-1 3B, read-out: TI.
Data set [3] has as its system Human immunodeficiency virus 1. Briefly: Antiviral activity against HIV1 3B infected in human H9 T cells after 4 days by ELISA. The data set is classed as functional, organism-based. As to conditions: for EC50: Human immunodeficiency virus 1, 3B, H9, 96 h. In outline: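 H9 T cells kept in RPMI 1640 with 10% fetal calf serum at 37 °C, 5% CO2, used in log phase. Infected with HIV-1 IIIB (MOI 0.1-0.01 IU/cell) for 1 h, washed, and seeded at 4 × 10^5 cells/mL with compound diluted in medium. After 4 days at 37 °C, p24 in medium was read by sandwich ELISA (cutoff 12.5 pg/mL) against a p24 standard curve. EC50 was derived.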
Background: In an ELISA, binding on a coated surface is turned into a signal by an enzyme label.

Molecules are shown by their SMILES. Converted amounts (≈) assume the structure as drawn. The source made the active and inactive calls.

As for `CC1=CC[C@@H]([C@@H](C)[C@H]2CC[C@@]3(C)C4=C(C=C(CCC(=O)O)C(=C(C)C)C=C4)CC[C@]23C)OC1=O` [LANCILACTONE C], the IC50 in data set [1] was above 100 µg/mL. In data set [2], the selectivity ratio is above 71.4. The molecule also returned an EC50 in data set [3] of 1.4 µg/mL (≈ 3.01 µM).
Regarding `CC1=CC[C@@H]([C@@H](C)[C@H]2CC[C@@]3(C)C4=C(C=C5C=CC(=O)OC(C)(C)[C@@H]5C=C4)CC[C@]23C)OC1=O` [LANCILACTONE B], the IC50 in data set [1] was determined as 7.1 µg/mL (≈ 15.3 µM). Also, the outcome in data set [3] was inactive.
`CC1=CC[C@@H]([C@@H](C)[C@H]2CC[C@@]3(C)C4=C(C=C5C=CC(=O)OC(C)(C)[C@@H]5[C@H](O)C4)CC[C@]23C)OC1=O` [LANCILACTONE A] gave an IC50 in data set [1] of 14.3 µg/mL (≈ 29.8 µM). The result in data set [3] was inactive.
`CC1=CC[C@@H]([C@@H](C)[C@H]2CC[C@@]3(C)[C@@H]4C[C@@H](O)[C@H]5C(C)(C)OC(=O)C=C[C@@]56C[C@@]46CC[C@]23C)OC1=O` [KADSULACTONE A]: in data set [1], half-maximal inhibition (IC50) required 8.6 µg/mL (≈ 17.8 µM). The result in data set [3] was inactive.
In turn, `Cc1cn([C@H]2C[C@H](N=[N+]=[N-])[C@@H](CO)O2)c(=O)[nH]c1=O` [ZIDOVUDINE] came in with an EC50 in data set [3] of 0.045 µg/mL (≈ 0.168 µM).

A word on the IC50: it is the point on the concentration scale where inhibition reaches its midpoint. High values mean weaker potency, low ones greater potency. The term EC50 denotes the concentration giving half of the maximal effect. Low readings indicate an effect from little substance, high ones a need for much substance.
